According to ChEMBL document CHEMBL3632527 (J Med Chem, 2015):
pEC50, pKi: −log10 of the molar value. Calls of active or inactive are those of the source. No cut-off for these calls is given here.

Tests used:
T98G [1] = assay: Potentiation of antiproliferative activity of PK11195 at 100 uM against human T98G cells incubated for 48 hrs by BrdU enzyme-linked immunosorbent assay; format: functional, cell-based
T98G [2] = assay: Antiproliferative activity against human T98G cells at 1 to 100 uM incubated for 48 hrs by BrdU enzyme-linked immunosorbent assay; format: functional, cell-based
Summary of the method: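 Basal proliferation of T98G human glioma cells, which carry the Ala147 TSPO genotype without the rs6971 polymorphism, was measured with compounds alone at 1–100 μM.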

T98G [3] = assay: Cytotoxicity against human T98G cells assessed as cell viability in the presence of PK11195 after 48 hrs by cell titer blue staining based fluorescence method
Translocator protein [4] = target: T1, Translocator protein (Homo sapiens, UniProt P30536); assay: Displacement of [3H]PK11195 from TSPO in human HEK293T cell membranes incubated for 90 mins by competition radioligand binding assay; design: species or system HEK-293T
T98G [5] = assay: Cytotoxicity against human T98G cells assessed as cell viability after 48 hrs by cell titer blue staining based fluorescence method
Translocator protein [6] = target: T1, Translocator protein; assay: Displacement of [3H]PK11195 from TSPO in human T98G cell membranes incubated for 90 mins by competition radioligand binding assay
T98G [7] = assay: Potentiation of antiproliferative activity of PK11195 against human T98G cells incubated for 48 hrs by BrdU enzyme-linked immunosorbent assay; format: functional, cell-based
T98G [8] = assay: Potentiation of antiproliferative activity of PK11195 at 10 uM against human T98G cells incubated for 48 hrs by BrdU enzyme-linked immunosorbent assay; format: functional, cell-based
T98G [9] = assay: Potentiation of antiproliferative activity of PK11195 at 62.5 uM against human T98G cells incubated for 48 hrs by BrdU enzyme-linked immunosorbent assay; format: functional, cell-based

T1 sequence (P30536 whole entry): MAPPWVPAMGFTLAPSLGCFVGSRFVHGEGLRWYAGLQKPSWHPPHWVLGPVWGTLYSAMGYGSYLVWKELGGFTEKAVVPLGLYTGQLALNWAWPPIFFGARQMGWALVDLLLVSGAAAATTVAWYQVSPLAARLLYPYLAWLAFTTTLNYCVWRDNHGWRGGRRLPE

Row | SMILES | Activity (T98G [1]) | Activity (T98G [2]) | Activity (T98G [3]) | pKi (Translocator protein [4]) | Activity (T98G [5]) | pKi (Translocator protein [6]) | pEC50 (T98G [7]) | Activity (T98G [8]) | Activity (T98G [9])
1 | CCN(CC)C(=O)Cn1c(-c2ccc(OC)cc2)nc2c(C)nc(C)nc21 | inactive | inactive | Non-toxic | < 5.00 | Non-toxic | < 5.00 | – | – | –
2 | CCN(CC)C(=O)Cn1c(-c2ccc(OC)cc2)cc2c(C)cc(C)cc21 | – | inactive | Non-toxic | 7.55 | Non-toxic | 6.09 | 4.83 | Active | –
3 | CCN(CC)C(=O)Cn1c(-c2ccc(OC)cc2)nc2c(C)cc(C)nc21 | inactive | inactive | Non-toxic | 7.54 | Non-toxic | 6.84 | – | – | –
4 | CCN(CC)C(=O)Cn1c(-c2ccc(OC)cc2)nc2c(C)cc(C)cc21 | – | inactive | Non-toxic | 6.65 | Non-toxic | 6.40 | – | – | Active
5 | CCN(CC)C(=O)Cc1c(-c2ccc(OC)cc2)nn2c(C)cc(C)nc12 | inactive | inactive | Non-toxic | – | Non-toxic | – | – | – | –
